Measured values taken from ChEMBL document CHEMBL1649408, “Synthesis and in vitro antimycobacterial activity of 8-OCH(3) ciprofloxacin methylene and ethylene isatin derivatives” (Eur J Med Chem, 2011).
≈ marks a conversion by molar mass, not a printed value.

What was measured:
[1] = tested on: Mycobacterium tuberculosis; assay: Antimycobacterial activity against multidrug-resistant Mycobacterium tuberculosis 09710 after 7 days by serial double dilution technique; format: functional; conditions: Mycobacterium tuberculosis, 09710, 168 h
How it was run: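 MDR strain (resistant to RIF, INH, EMB, SM), clinical isolate, tested by rapid direct susceptibility test. Compounds two-fold diluted in 2× Advanced Middlebrook 7H9 broth, final 256 to 1 µg/ml, mixed 1:1 with suspension containing 4 × 10^-3 mg cells. Incubated sealed at 37 °C in wet box; read at 3 days, redetermined at 7 days by high-magnification visual system. MIC = complete growth inhibition.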

[2] = tested on: Mycobacterium tuberculosis; assay: Ratio of compound MIC to ciprofloxacin MIC for multidrug-resistant Mycobacterium tuberculosis 09710; format: functional

Compound	MIC [1] [µM]	Ratio [2]
COc1c(N2CCNCC2)c(F)cc2c(=O)c(C(=O)O)cn(C3CC3)c12	11.1 (≈ 4 µg/mL)	–
COc1c(N2CCN(CN3C(=O)C(=O)c4ccccc43)CC2)c(F)cc2c(=O)c(C(=O)O)cn(C3CC3)c12	30.8 (≈ 16 µg/mL)	–
COc1c(N2CCN(CN3C(=O)C(=O)c4cc(F)ccc43)CC2)c(F)cc2c(=O)c(C(=O)O)cn(C3CC3)c12	14.9 (≈ 8.01 µg/mL)	–
COc1c(N2CCN(CN3C(=O)/C(=N\O)c4ccccc43)CC2)c(F)cc2c(=O)c(C(=O)O)cn(C3CC3)c12	29.9 (≈ 16 µg/mL)	–
COc1c(N2CCN(CN3C(=O)/C(=N\O)c4cc(F)ccc43)CC2)c(F)cc2c(=O)c(C(=O)O)cn(C3CC3)c12	14.5 (≈ 8.01 µg/mL)	–
CO/N=C1\C(=O)N(CN2CCN(c3c(F)cc4c(=O)c(C(=O)O)cn(C5CC5)c4c3OC)CC2)c2ccccc21	14.6 (≈ 8.01 µg/mL)	–
CO/N=C1\C(=O)N(CN2CCN(c3c(F)cc4c(=O)c(C(=O)O)cn(C5CC5)c4c3OC)CC2)c2ccc(F)cc21	7.05 (≈ 4 µg/mL)	3.5
CCO/N=C1\C(=O)N(CN2CCN(c3c(F)cc4c(=O)c(C(=O)O)cn(C5CC5)c4c3OC)CC2)c2ccccc21	28.4 (≈ 16 µg/mL)	–
COc1c(N2CCN(CN3C(=O)/C(=N\NC(N)=O)c4ccccc43)CC2)c(F)cc2c(=O)c(C(=O)O)cn(C3CC3)c12	6.93 (≈ 4 µg/mL)	3.5
COc1c(N2CCN(CN3C(=O)/C(=N\NC(N)=O)c4cc(F)ccc43)CC2)c(F)cc2c(=O)c(C(=O)O)cn(C3CC3)c12	6.72 (≈ 4 µg/mL)	3.5
COc1c(N2CCN(CN3C(=O)/C(=N\NC(N)=S)c4ccccc43)CC2)c(F)cc2c(=O)c(C(=O)O)cn(C3CC3)c12	6.75 (≈ 4.01 µg/mL)	3.5
O=C(O)c1cn(C2CC2)c2cc(N3CCNCC3)c(F)cc2c1=O [CIPROFLOXACIN]	24.2 (≈ 8.01 µg/mL)	–
NNC(=O)c1ccncc1 [ISONIAZID]	467 (≈ 64 µg/mL)	–
CO[C@H]1/C=C/O[C@@]2(C)Oc3c(C)c(O)c4c(O)c(c(/C=N/N5CCN(C)CC5)c(O)c4c3C2=O)NC(=O)/C(C)=C\C=C\[C@H](C)[C@H](O)[C@@H](C)[C@@H](O)[C@@H](C)[C@H](OC(C)=O)[C@@H]1C [RIFAMPIN]	> 311	–
